PubChem BioAssay AID588713 (Southern Research Specialized Biocontainment Screening …, 2011)
Activity calls are given as the source filed them.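 Rule for the calls: active = log virus titer change below -1, over tenfold drop in progeny titer versus untreated infected control; inactive = the rest.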

tested on: HEp-2 cells, RSV plaque reduction, virus titer; assay: antiviral effect on respiratory syncytial virus yield – cell-based, plaque reduction, set 4 (AID 588713); conditions: at 10 µM; stronger effect = lower value
Procedure, shortened: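 assay system = RSV-infected HEp-2 cells | doses = test compound with 0.5% DMSO final | also added = RSV Long, MOI 0.1 | detection = neutral red-stained plaques on HEp-2 monolayers | timing = 2 h infection, then 48 h compound exposure at 37 °C | evaluation = progeny virus titer in serially diluted 48 h supernatants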

SMILES	log virus titer change
COCCCNC(=O)c1ccc(Cn2c(=O)c3ccccc3n(Cc3ccc([N+](=O)[O-])cc3)c2=O)cc1	< -6.18
CC(C)c1ccc(Cn2c(=O)n(Cc3ccc(C(=O)NCc4ccco4)cc3)c(=O)c3ccccc32)cc1	-2.83
CN(C)c1ccc(Cn2c(=O)n(Cc3ccc(C(=O)NCC4COC4)cc3)c(=O)c3ccccc32)cc1	< -6.18
O=C(O)c1ccc(Cn2c(=O)n(Cc3ccc(C(=O)NCC4COC4)cc3)c(=O)c3ccccc32)cc1	0.68 (inactive)
